Source: PubChem BioAssay
GASC1 inh: KDM4C (human) demethylase inhibition | inhibition, % at 12.5 µM | AID 720574 | GST-KDM4C 2-372, H3K9me3 peptide, LANCE TR-FRET | 0.15% of 96,000 active;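 active means mean replicate inhibition above about 25%, with at least 55% of replicates also reaching it, limit read from the data, passing the limit was not always enough; inconclusive means only one of those two conditions met; inactive means neither condition met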
Target sequence (Q9H3R0 2-372 limits assumed): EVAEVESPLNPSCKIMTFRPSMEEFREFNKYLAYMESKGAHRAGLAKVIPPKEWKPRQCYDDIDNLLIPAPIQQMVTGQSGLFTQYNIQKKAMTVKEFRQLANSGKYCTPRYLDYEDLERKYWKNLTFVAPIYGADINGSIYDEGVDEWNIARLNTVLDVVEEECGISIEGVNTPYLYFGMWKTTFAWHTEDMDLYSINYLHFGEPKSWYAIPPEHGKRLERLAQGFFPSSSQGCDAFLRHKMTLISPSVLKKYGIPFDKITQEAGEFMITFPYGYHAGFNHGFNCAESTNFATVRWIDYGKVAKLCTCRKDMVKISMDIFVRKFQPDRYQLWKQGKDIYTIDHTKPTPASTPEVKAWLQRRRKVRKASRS
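Test system: N-terminal GST-fused human GASC-1 (KDM4C) fragment, residues 2-372; quantity: GASC-1 enzyme at 10 nM final in reaction; dosing: single dose; schedule: 30 min demethylation and 1 h detection at room temperature; signal: LANCE TR-FRET, excitation 340 nm, emissions 618 and 671 nm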
Tcruzi prolif: inhibitors of T. cruzi proliferation | T. cruzi beta-gal in NIH3T3, GalScreen luminescence, 90 h | inhibition, % at 8.34 µM | 5.9% of 77,000 active | AID 624255;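 active means mean inhibition above about 93%, with at least 55% of replicates each passing it, limit read from the data, passing the limit was not always enough; inconclusive means only one of those two conditions holds; inactive means neither condition holds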
IDH1 mut inh: blocks human IDH1 R132H reductase activity; O75874; diaphorase/resazurin fluorescence, 60 min; inhibition, % at 10 µM; 0.18% of 70,000 active; AID 624101; in the data active means inhibition above about 34%; inconclusive means no clear call, values can overlap the other calls; inactive means below about 11%
Pf Dd2 growth: inhibitors of Plasmodium falciparum Dd2 growth | 2.3% of 94,000 active | activity change, % at 10 µM | P. falciparum Dd2 growth, SYBR Green, 72 h; stronger effect = lower value | AID 1159554; in the data active means activity change below about -80%; inconclusive means no clear call, values can overlap the other calls
Hits are given with their value; n = inactive; u = inconclusive; x = not tested or not shown. Rows were chosen to be rich in hits. Some 5.8% of all compounds tested hit in one or more screens of this group.

SMILES | GASC1 inh | Tcruzi prolif | IDH1 mut inh | Pf Dd2 growth
COc1ccc2c3c(n(C)c2c1)[C@H](CO)N(Cc1cccnc1)CC31CN(C(=O)NC(C)C)C1 | n | x | x | -87.7
COc1ccc(S(=O)(=O)N(C)C[C@H]2OCc3ccccc3-c3c(n(C)c4ccccc34)C(=O)N([C@H](C)CO)C[C@H]2C)cc1 | n | n | n | n
COc1ccc(C#Cc2ccc3c(c2)O[C@@H](CN(C)S(=O)(=O)c2ccccc2F)[C@H](C)CN([C@H](C)CO)S3(=O)=O)cc1 | n | x | n | n
Cc1c(Cl)cccc1NC(=O)c1ccc(OCC(=O)Nc2ccc(F)cc2)cc1 | x | x | n | x
C[C@H]1CN([C@@H](C)CO)C(=O)c2c(c3ccccc3n2C)-c2ccccc2CO[C@H]1CN(C)S(=O)(=O)c1ccc(Cl)cc1 | n | n | n | -86.1
C[C@@H]1CN([C@@H](C)CO)C(=O)c2cc(NC(=O)Nc3ccccc3)ccc2O[C@@H](C)CCCCO[C@@H]1CN(C)Cc1ccc(C(F)(F)F)cc1 | n | n | n | -82
COC(=O)c1c(NC(=O)c2cc3ccccc3oc2=O)sc2c1C(C(=O)OC)CC2 (centres undefined) | x | x | n | x
COc1ccccc1-c1ccc2c(c1)[C@H]1[C@H](CCN1C(=O)C1CCCCC1)[C@@H](CO)N2 | n | n | x | n
CCCC(=O)Nc1ccc2c(c1)OC[C@@H](C)N(Cc1cccc(F)c1)C[C@@H](C)[C@H](OC)CN(C)C2=O | n | n | n | -87
OC1c2ccccc2-c2c3c(cc4c2C1NCC4)OCO3 (centres undefined) | x | x | n | x
CS(=O)(=O)N1[C@H](C#N)[C@H](c2ccccc2-c2ccccc2)[C@H]1CO | n | x | x | -94
COC(=O)c1c(NC(=O)CC2Nc3cccc4cccc(c34)NC2=O)sc2c1CCCC2 (centres undefined) | x | x | n | x
Cc1noc(C)c1S(=O)(=O)N(C)C[C@@H]1OCc2ccccc2-c2c(n(C)c3ccccc23)C(=O)N([C@H](C)CO)C[C@@H]1C | n | n | n | -83.8
COc1ccc(S(=O)(=O)N(C)C[C@H]2OCCCC[C@H](C)Oc3ccc(NS(=O)(=O)c4cccs4)cc3C(=O)N([C@H](C)CO)C[C@H]2C)cc1 | n | n | x | -81
C[C@@H]1CN([C@@H](C)CO)C(=O)c2cc(NC(=O)Nc3ccccc3)ccc2O[C@@H](C)CCCCO[C@@H]1CN(C)S(=O)(=O)c1ccc(Cl)cc1 | n | n | n | -87.4
CC(=O)Nc1ccc2c(c1)C(=O)N(C)[C@H]1CC[C@@H](CC(=O)NCC3CC3)O[C@@H]1CO2 | n | n | x | n
Nc1nc(COc2cccc3cccnc23)nc(Nc2ccccc2)n1 | x | x | n | x
COc1ccc(S(=O)(=O)N(C)C[C@@H]2Oc3ncc(-c4cc5ccccc5o4)cc3C(=O)N([C@H](C)CO)C[C@@H]2C)cc1 | x | n | n | -86
N#C[C@H]1[C@H](c2ccc(C#CC3CCCCC3)cc2)[C@H](CO)N1C(=O)Nc1ccc(F)cc1 | n | x | x | n
C[C@@H]1CN([C@@H](C)CO)C(=O)c2cc(NC(=O)Nc3ccc(C(F)(F)F)cc3)ccc2O[C@@H](C)CCCCO[C@@H]1CN(C)S(=O)(=O)c1cccs1 | n | n | n | n
COc1ccccc1NC(=O)Nc1ccc2c(c1)OC[C@@H](C)N(Cc1ccccc1C(=O)O)C[C@@H](C)[C@H](OC)CN(C)C2=O | n | n | n | n
C[C@H]1CN([C@@H](C)CO)C(=O)Cc2cc(NC(=O)c3ccncc3)ccc2O[C@@H]1CN(C)Cc1ccc(C(=O)Nc2ccccc2N)cc1 | n | x | n | -85.9
COCCNC(=O)C[C@H]1CC[C@@H]2[C@@H](COc3ccc(NC(C)=O)cc3C(=O)N2C)O1 | n | n | x | n
COc1ccccc1-c1cnc2c(c1)C(=O)N([C@H](C)CO)C[C@@H](C)[C@H](CN(C)Cc1cccc(F)c1)O2 | n | n | n | n
C[C@@H]1CN([C@H](C)CO)C(=O)c2cccc(NC(=O)c3ccc(-c4nccs4)cc3)c2O[C@H]1CN(C)Cc1ccc(C(=O)Nc2ccccc2N)cc1 | n | n | n | -90.8
SMILES | GASC1 inh | Tcruzi prolif | IDH1 mut inh | Pf Dd2 growth
C[C@@H]1CN([C@H](C)CO)C(=O)c2cc(NC(=O)Nc3ccc4c(c3)OCO4)ccc2O[C@@H](C)CCCCO[C@@H]1CN(C)S(=O)(=O)c1ccc(Cl)cc1 | n | n | n | -88
C[C@@H]1CN([C@@H](C)CO)C(=O)c2cccc(NS(C)(=O)=O)c2O[C@@H]1CN(C)S(=O)(=O)c1cccs1 | n | n | n | n
C[C@@H]1CCCCO[C@@H](CN(C)C(=O)c2ccccc2)[C@H](C)CN([C@H](C)CO)C(=O)c2cc(NC(=O)Nc3cccc4ccccc34)ccc2O1 | n | 102.1 | x | n
CCC(=O)N1CC2(C1)CN(Cc1cccc(Cl)c1)[C@H](CO)c1[nH]c3cc(OC)ccc3c12 | x | x | x | -89
CCCC#Cc1ccc2c(c1)O[C@H](CN(C)CC1CC1)[C@H](C)CN([C@H](C)CO)S2(=O)=O | n | n | n | n
C[C@@H]1CCCCO[C@H](CN(C)C(=O)c2ccccc2)[C@@H](C)CN([C@@H](C)CO)C(=O)c2cc(NC(=O)Nc3cccc4ccccc34)ccc2O1 | n | n | x | -82.4
COc1ccc([N+](=O)[O-])cc1CSc1nnc(-c2ccc(NC(C)=O)cc2)n1C | x | x | n | x
O=C(c1ccc(F)cc1)N1CCCCN2[C@H](C1)[C@@H](c1ccc(-c3ccccc3)cc1)[C@@H]2CO | n | n | x | n
O=C(CCCCCCC(=O)Nc1ccccc1O)N=NC=C1C=CN(O)C=C1 | x | x | n | x
Cc1ccc(C2=CC(c3ccccc3)SC(N)=N2)cc1 (centres undefined) | x | x | n | x
Nc1nnc(SC2c3cccc4cccc(c34)C2NS(=O)(=O)c2ccc(Cl)cc2)s1 (centres undefined) | x | x | n | x
C[C@@H]1CN([C@H](C)CO)C(=O)c2cc(NC(=O)Cc3ccccc3)ccc2O[C@@H](C)CCCCO[C@@H]1CN(C)S(=O)(=O)c1ccccc1 | n | x | n | -81.1
CC(C)(C)[S@](=O)N1Cc2cc(C(=O)NC3CCC3)nc(-c3cccc(Br)c3)c2[C@@H]1CCO | n | x | x | -85
C/C=C/c1cnc2c(c1)C(=O)N([C@H](C)CO)C[C@H](C)[C@@H](CN(C)Cc1ccccc1F)O2 | n | x | n | n
CCN(CC(=O)Nc1ccc(OC)cc1)S(=O)(=O)c1ccc(Cl)cc1 | x | x | n | x
CC(C)NC(=O)N1[C@H](C#N)[C@H](c2ccc(C#CC3CCCCC3)cc2)[C@@H]1CO | n | n | x | -81
C[C@@H]1CN([C@H](C)CO)C(=O)c2cc(NC(=O)Nc3ccc4c(c3)OCO4)ccc2O[C@@H]1CN(C)Cc1ccc(C(=O)Nc2ccccc2N)cc1 | n | n | x | n
C[C@H]1CN([C@@H](C)CO)S(=O)(=O)c2ccc(/C=C/c3ccccc3)cc2O[C@H]1CN(C)C(=O)Nc1ccc(F)cc1 | n | n | n | n
